Test results taken from ChEMBL document CHEMBL5034020, “Self-Masked Aldehyde Inhibitors: A Novel Strategy for Inhibiting Cysteine Proteases” (J Med Chem, 2021).
Active and inactive are the calls of the source. No cut-off for these calls is given here. Residues, ends and D or L forms follow the SMILES beside them. *: point of attachment. Cbz = O=C(OCc1ccccc1)*

Assays:
[1] = biological target: Cruzipain (Trypanosoma cruzi) (UniProt P25779); experiment: Reversible inhibition of Trypanosoma cruzi cruzain using Cbz-Phe-Arg-AMC as substrate at 0.1 times apparent Ki preincubated for 2 hrs followed by 100-fold dilution in presence of substrate by rapid dilution assay relative to control
[2] = biological target: Cruzipain (Trypanosoma cruzi) (UniProt P25779); experiment: Reversible inhibition of Trypanosoma cruzi cruzain using Cbz-Phe-Arg-AMC as substrate assessed as enzyme recovery at 10 fold >apparent Ki preincubated for 2 hrs followed by 100-fold dilution in presence of substrate by rapid dilution assay relative to control; set-up: scale not given: the % may be the effect or the level left
[3] = test system: Trypanosoma brucei brucei; experiment: Antitrypanosomal activity against bloodstream form of Trypanosoma brucei brucei measured after 3 to 4 days by Z2 coulter counter based analysis; format: functional, organism-based
Outline: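 Bloodstream-form T. b. brucei SM427 grown at 37 °C in HM1–9 with 10% FBS and penicillin–streptomycin, seeded at ~1×10⁶ cells. Inhibitor at 0.5–20 μM final (DMSO <1%). Cultures diluted daily to stay in log phase, with inhibitor re-added each time. Cells counted with a Coulter counter.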

Cruzipain = Cruzipain (Trypanosoma cruzi, UniProt P25779); experiment: Time dependent inhibition of Trypanosoma cruzi cruzain using Cbz-Phe-Arg-AMC as substrate assessed as inhibition constant for EI complex measured for 0.5 to 1 hr by fluorescence based analysis
C2C12 = experiment: Cytotoxicity against mouse C2C12 cells assessed as reduction in cell viability at up to 40 uM; format: cell-based
[4] = Stability of the compound in buffer at pH 7.5 assessed as conversion to N-((2S)-1-((3S)-2-hydroxychroman-3-ylamino)-1-oxo-3-phenylpropan-2-yl)-4-methylpiperazine-1-carboxamide by measuring half life by LC-MS analysis; format: physicochemical
Trypanosoma cruzi = experiment: Antitrypanosomal activity against Trypanosoma cruzi infected in mouse C2C12 cells incubated for 2 days by DAPI staining based microscopic analysis; format: functional, organism-based; conditions: C2C12, 48 h
Outline: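 Inhibitor added as 3-fold serial dilutions, top 40 μM (typically 0.02–40 μM), 2 days at 37 °C. Fixed with 2% PFA in PBS, stained with 5 μg/mL DAPI for >30 min in the dark, then imaged to count parasites and host cells.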

Liver carboxylesterase = biological target: T1, Liver carboxylesterase (Sus scrofa, UniProt Q29550); experiment: Stability of the compound in buffer at pH 7.5 assessed as porcine esterase-mediated compound degradation measured over 3 hrs by LC-MS analysis; format: ADME; conditions: pig, read-out: Drug degradation
T1 sequence (Q29550 whole entry): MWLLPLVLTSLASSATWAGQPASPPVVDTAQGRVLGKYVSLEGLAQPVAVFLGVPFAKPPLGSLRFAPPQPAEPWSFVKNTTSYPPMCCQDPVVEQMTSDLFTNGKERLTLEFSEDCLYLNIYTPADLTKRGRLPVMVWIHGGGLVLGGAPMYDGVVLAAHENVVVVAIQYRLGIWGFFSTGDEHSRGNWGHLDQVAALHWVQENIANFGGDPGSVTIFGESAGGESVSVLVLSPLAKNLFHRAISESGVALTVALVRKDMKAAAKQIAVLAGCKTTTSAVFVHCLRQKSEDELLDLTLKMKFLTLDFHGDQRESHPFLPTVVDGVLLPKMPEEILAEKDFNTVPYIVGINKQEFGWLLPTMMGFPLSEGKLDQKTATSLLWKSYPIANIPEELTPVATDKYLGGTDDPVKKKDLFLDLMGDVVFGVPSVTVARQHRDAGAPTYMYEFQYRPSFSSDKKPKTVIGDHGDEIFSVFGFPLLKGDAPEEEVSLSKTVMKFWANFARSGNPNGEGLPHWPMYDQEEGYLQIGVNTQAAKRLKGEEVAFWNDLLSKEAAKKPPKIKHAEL
Outline: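 Prodrugs at 2 mM in cruzain assay buffer (pH 7.5, 10% DMSO) with porcine liver esterase at 40 U/mL, shaken at 37 °C. Controls without esterase and buffer only. Aliquots taken at 0–300 min and quenched with MeCN, then the supernatant analysed by HPLC–MS with detection at 270 nm.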

Cytochrome P450 2C9 = Cytochrome P450 2C9 (Homo sapiens, UniProt P11712); experiment: Metabolic stability of the compound assessed as CYP2C9 (unknown origin)-mediated conversion to N-((2S)-1-((3S)-2-hydroxychroman-3-ylamino)-1-oxo-3-phenylpropan-2-yl)-4-methylpiperazine-1-carboxamide measured up to 4 hrs in presence of NADPH-regenerating system; format: ADME
Cytochrome P450 2D6 = Cytochrome P450 2D6 (Homo sapiens, UniProt P10635); experiment: Metabolic stability of the compound assessed as CYP2D6 (unknown origin)-mediated conversion to N-((2S)-1-((3S)-2-hydroxychroman-3-ylamino)-1-oxo-3-phenylpropan-2-yl)-4-methylpiperazine-1-carboxamide measured up to 4 hrs in presence of NADPH-regenerating system; format: ADME
Cytochrome P450 3A4 = Cytochrome P450 3A4 (Homo sapiens, UniProt P08684); experiment: Metabolic stability of the compound assessed as CYP3A4 (unknown origin)-mediated conversion to N-((2S)-1-((3S)-2-hydroxychroman-3-ylamino)-1-oxo-3-phenylpropan-2-yl)-4-methylpiperazine-1-carboxamide measured up to 4 hrs in presence of NADPH-regenerating system; format: ADME
[5] = biological target: Cruzipain (Trypanosoma cruzi) (UniProt P25779); experiment: Time dependent inhibition of Trypanosoma cruzi cruzain using Cbz-Phe-Arg-AMC as substrate measured after >= 20 mins; conditions: time min >=20, TDE = time-dependent effect
Outline: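 Started by adding cruzain to 0.2 nM. Fluorescence (ex 360 / em 460 nm) followed for 20–60 min.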

[6] = Chemical stability of the compound in NMR buffer in absence of DTT assessed as phenylhydrazone formation at 0.2 mM incubated for 2 hrs in presence of 1 M phenyl hydrazine by UV absorbance based analysis; format: physicochemical; conditions: 200 µM
Outline: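 0.2 mM compound treated with 1 mM phenylhydrazine final (added from a 1 M stock) in NMR buffer lacking DTT, with a DMSO control. Phenylhydrazone formation followed continuously by UV absorbance at 282 nm for 2 h.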

[7] = biological target: Cruzipain (Trypanosoma cruzi) (UniProt P25779); experiment: Reversible inhibition of Trypanosoma cruzi cruzain using Cbz-Phe-Arg-AMC as substrate assessed as enzyme recovery preincubated for 2 hrs followed by 100-fold dilution in presence of substrate by rapid dilution assay
[8] = biological target: Cruzipain (Trypanosoma cruzi) (UniProt P25779); experiment: Binding affinity to Trypanosoma cruzi cruzain assessed as formation of enzyme-inhibitor adducts by measuring mass changes by mass spectrometric analysis
[9] = biological target: Cruzipain (Trypanosoma cruzi) (UniProt P25779); experiment: Binding affinity to Trypanosoma cruzi cruzain assessed as covalent bond formation between compound and Cys25 residue by 2D HSQC NMR spectroscopy analysis
Outline: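 ¹³C-labelled lactol diluted from a 10 mM DMSO-d6 stock into NMR buffer. Control at 0.6 mM; sample at 0.4 mM with 0.44 mM freshly SEC-purified cruzain. ¹H-¹³C HSQC recorded at 800 MHz and 25 °C, with a spectrum acquired after 1 h with enzyme.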

[10] = biological target: Cruzipain (Trypanosoma cruzi) (UniProt P25779); experiment: Time dependent inhibition of Trypanosoma cruzi cruzain using Cbz-Phe-Arg-AMC as substrate assessed as association rate constant for EI complex measured over 30 mins
[11] = Selectivity index, ratio of EC50 for antitrypanosomal activity against bloodstream form of Trypanosoma brucei brucei measured after 3 to 4 days by Z2 coulter counter based analysis to Ki for time dependent inhibition of Trypanosoma cruzi cruzain using Cbz-Phe-Arg-AMC as substrate assessed as inhibition constant for EI complex measured for 0.5 to 1 hr by fluorescence based analysis; format: toxicity
Procathepsin L = Procathepsin L (Homo sapiens, UniProt P07711); experiment: Inhibition of human Cathepsin L
SARS-CoV-2 = experiment: Antiviral activity against SARS-CoV-2 infected in human A549 cells transfected with ACE2 assessed as virus-induced cytopathic effect incubated for 4 days by microscopic analysis; format: functional, organism-based; conditions: Severe acute respiratory syndrome coronavirus 2, A549, 96 h
[12] = Inhibition of SARS-CoV-2 3CLpro using ACC-SAVLQSGFRK(DNP)-NH2 as substrate assessed as inhibition constant measured for 0.5 to 1 hr by fluorescence based analysis; set-up: species or system Severe acute respiratory syndrome coronavirus 2

Cruzipain (Trypanosoma cruzi), sequence (P25779 123-467 limits assumed): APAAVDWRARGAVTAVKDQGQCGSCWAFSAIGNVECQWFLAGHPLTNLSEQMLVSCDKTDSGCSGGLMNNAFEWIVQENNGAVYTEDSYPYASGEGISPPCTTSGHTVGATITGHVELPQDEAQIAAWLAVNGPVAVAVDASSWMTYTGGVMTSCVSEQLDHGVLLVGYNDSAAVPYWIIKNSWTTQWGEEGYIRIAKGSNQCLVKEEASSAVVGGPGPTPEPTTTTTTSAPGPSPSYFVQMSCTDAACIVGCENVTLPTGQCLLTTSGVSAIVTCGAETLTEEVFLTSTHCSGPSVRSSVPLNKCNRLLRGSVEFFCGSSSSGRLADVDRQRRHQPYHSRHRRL
Cruzipain, sequence (P25779 whole entry): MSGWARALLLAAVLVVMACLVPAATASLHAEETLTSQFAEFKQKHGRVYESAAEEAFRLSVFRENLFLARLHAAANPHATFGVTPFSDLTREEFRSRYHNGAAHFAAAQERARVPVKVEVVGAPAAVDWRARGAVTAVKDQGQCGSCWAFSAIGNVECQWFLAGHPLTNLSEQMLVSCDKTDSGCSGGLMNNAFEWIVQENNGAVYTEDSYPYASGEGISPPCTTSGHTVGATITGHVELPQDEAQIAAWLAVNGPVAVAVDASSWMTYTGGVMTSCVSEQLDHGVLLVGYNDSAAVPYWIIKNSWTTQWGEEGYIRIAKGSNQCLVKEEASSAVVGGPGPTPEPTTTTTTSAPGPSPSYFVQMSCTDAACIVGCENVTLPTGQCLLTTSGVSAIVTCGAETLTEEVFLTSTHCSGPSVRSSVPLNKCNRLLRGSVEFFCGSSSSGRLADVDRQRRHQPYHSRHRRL
Cytochrome P450 2C9, sequence (P11712 whole entry): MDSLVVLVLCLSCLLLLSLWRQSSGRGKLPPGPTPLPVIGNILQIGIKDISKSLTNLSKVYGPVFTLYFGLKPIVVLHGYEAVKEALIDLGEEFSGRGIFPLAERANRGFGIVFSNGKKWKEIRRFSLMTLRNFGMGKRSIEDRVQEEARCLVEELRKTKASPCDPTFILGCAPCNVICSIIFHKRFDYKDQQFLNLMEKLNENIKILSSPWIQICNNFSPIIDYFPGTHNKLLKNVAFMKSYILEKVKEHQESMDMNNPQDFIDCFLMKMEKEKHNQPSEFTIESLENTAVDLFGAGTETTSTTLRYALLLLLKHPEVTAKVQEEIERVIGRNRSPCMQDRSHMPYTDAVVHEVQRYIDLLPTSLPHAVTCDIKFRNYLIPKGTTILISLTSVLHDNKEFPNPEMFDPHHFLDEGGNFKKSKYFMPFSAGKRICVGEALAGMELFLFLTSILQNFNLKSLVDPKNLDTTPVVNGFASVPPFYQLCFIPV
Cytochrome P450 2D6, sequence (P10635 whole entry): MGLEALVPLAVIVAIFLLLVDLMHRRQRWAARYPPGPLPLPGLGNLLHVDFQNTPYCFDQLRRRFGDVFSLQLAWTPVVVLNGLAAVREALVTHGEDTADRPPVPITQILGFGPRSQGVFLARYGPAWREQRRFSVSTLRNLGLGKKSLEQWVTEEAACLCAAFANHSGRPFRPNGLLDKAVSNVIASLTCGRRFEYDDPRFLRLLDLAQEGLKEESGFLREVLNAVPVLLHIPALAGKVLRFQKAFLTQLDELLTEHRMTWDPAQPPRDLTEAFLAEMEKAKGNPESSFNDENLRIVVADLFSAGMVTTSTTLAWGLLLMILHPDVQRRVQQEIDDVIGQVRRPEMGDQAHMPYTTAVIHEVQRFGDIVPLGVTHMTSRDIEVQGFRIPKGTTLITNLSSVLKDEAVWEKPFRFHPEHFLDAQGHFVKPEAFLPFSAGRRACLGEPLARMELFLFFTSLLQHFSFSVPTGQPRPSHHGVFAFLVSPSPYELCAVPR
Cytochrome P450 3A4, sequence (P08684 whole entry): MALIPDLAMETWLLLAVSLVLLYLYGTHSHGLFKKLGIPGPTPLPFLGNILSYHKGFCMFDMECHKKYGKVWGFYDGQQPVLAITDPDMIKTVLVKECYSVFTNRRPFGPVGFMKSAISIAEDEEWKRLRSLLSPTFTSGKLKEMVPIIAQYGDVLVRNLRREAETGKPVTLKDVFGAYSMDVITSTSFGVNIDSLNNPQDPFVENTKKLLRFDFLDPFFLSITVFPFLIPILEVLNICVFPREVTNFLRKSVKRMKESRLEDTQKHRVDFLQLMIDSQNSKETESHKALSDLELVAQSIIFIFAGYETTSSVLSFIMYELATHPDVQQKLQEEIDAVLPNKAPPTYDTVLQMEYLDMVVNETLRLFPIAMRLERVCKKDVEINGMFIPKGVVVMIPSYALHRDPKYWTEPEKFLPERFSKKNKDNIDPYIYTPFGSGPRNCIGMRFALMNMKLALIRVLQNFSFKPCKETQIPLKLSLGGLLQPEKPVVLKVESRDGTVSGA
Procathepsin L, sequence (P07711 whole entry): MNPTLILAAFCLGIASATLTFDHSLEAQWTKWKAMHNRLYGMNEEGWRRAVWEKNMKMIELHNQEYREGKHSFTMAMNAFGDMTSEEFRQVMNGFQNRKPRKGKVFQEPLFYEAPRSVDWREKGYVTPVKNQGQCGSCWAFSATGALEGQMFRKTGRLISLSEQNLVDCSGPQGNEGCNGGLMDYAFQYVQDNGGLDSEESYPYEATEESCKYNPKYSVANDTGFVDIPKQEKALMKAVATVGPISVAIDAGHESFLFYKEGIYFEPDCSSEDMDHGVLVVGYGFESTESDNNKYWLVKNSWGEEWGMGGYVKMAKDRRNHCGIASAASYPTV

SMILES | inhibition [1] | Activity [2] | EC50 [3] | Ki (Cruzipain) | Activity (C2C12) | EC50 (Trypanosoma cruzi) | also measured
O=C(N[C@@H](Cc1ccccc1)C(=O)N[C@H]1Cc2cc(Cl)ccc2OC1O)OCc1ccccc1 (stereo partly specified) | 9% | 91% | 5.8 µM | 0.074 µM | Non-Toxic | – | –
CC(=O)OC1Oc2ccccc2C[C@@H]1NC(=O)[C@H](Cc1ccccc1)NC(=O)N1CCN(C)CC1 (stereo partly specified) | – | – | 3.7 µM | 1 µM | Non-Toxic | 13 µM | t1/2 [4]: 48 min; metabolised at 3 h (Liver carboxylesterase): 10%
CC(C)OC1Oc2ccccc2C[C@@H]1NC(=O)[C@H](Cc1ccccc1)NC(=O)N1CCN(C)CC1 (stereo partly specified) | – | – | 14 µM | > 5 µM | Non-Toxic | – | Stability (Cytochrome P450 2C9): Stable; Stability (Cytochrome P450 2D6): Stable; Stability (Cytochrome P450 3A4): Stable
CN1CCN(C(=O)N[C@@H](Cc2ccccc2)C(=O)N[C@H](C=O)CCc2ccccc2)CC1 | – | – | – | – | – | – | inhibition [5]: Tde; Stability [6]: Unstable; Activity [7]: inactive
COc1ccc2c(c1)C[C@H](NC(=O)[C@H](Cc1ccccc1)NC(=O)OCc1ccccc1)C(O)O2 (stereo partly specified) | 9% | 91% | 2.6 µM | 0.35 µM | Non-Toxic | – | –
O=C(N[C@@H](Cc1ccccc1)C(=O)N[C@H]1Cc2cc(F)ccc2OC1O)OCc1ccccc1 (stereo partly specified) | 9% | 91% | 2.7 µM | 0.048 µM | Non-Toxic | 3.5 µM | Activity [8]: Active
O=C(N[C@@H](Cc1ccccc1)C(=O)N[C@H]1Cc2ccccc2OC1O)OCc1ccccc1 (stereo partly specified) | 9% | 91% | 6.8 µM | 0.049 µM | Non-Toxic | 2.9 µM | Activity [8]: Active
COc1ccccc1C[C@@H](C=O)NC(=O)[C@H](Cc1ccccc1)NCC(=O)OCc1ccccc1 | – | – | – | 0.022 µM | – | – | –
CCC(=O)OC1Oc2ccccc2C[C@@H]1NC(=O)[C@H](Cc1ccccc1)NC(=O)N1CCN(C)CC1 (stereo partly specified) | – | – | 3.1 µM | > 5 µM | Non-Toxic | – | t1/2 [4]: 24 min
CN1CCN(C(=O)N[C@@H](Cc2ccccc2)C(=O)N[C@@H]2Cc3ccccc3C[C@H]2O)CC1 (mixture of isomers) | – | – | – | > 100 µM | – | – | –
COC(=O)c1ccc2c(c1)C[C@H](NC(=O)[C@H](Cc1ccccc1)NC(=O)OCc1ccccc1)C(O)O2 (stereo partly specified) | 9% | 91% | 4 µM | 0.018 µM | Non-Toxic | 3.5 µM | –
CC(C)C(=O)OC1Oc2ccccc2C[C@@H]1NC(=O)[C@H](Cc1ccccc1)NC(=O)N1CCN(C)CC1 (stereo partly specified) | – | – | 4 µM | > 5 µM | Non-Toxic | 10 µM | t1/2 [4]: 16 min
CN1CCN(C(=O)N[C@@H](Cc2ccccc2)C(=O)N[C@H]2Cc3ccccc3OC2O)CC1 (stereo partly specified) | – | – | 0.6 µM | 0.047 µM | Non-Toxic | > 20 µM | inhibition [5]: Tde; Activity [9]: Active; Activity [8]: Active; Stability [6]: Stable; Activity [7]: inactive
O=C(CN[C@@H](Cc1ccccc1)C(=O)N[C@H](CO)Cc1ccccc1O)OCc1ccccc1 | – | – | – | > 10 µM | – | – | –
Cc1ccc2c(c1)C[C@H](NC(=O)[C@H](Cc1ccccc1)NC(=O)OCc1ccccc1)C(O)O2 (stereo partly specified) | 9% | 91% | 0.5 µM | – | Non-Toxic | 5.7 µM | Activity [8]: Active
O=C[C@H](Cc1ccccc1)NC(=O)[C@H](Cc1ccccc1)NC(=O)OCc1ccccc1 (Cbz-Phe-Phe-aldehyde) | – | – | 3.3 µM | 0.00044 µM | Toxic | 0.5 µM | Ka [10]: 7.6 10^-4/s; Activity [7]: inactive; Ratio [11]: 7500
CN1CCN(C(=O)N[C@@H](Cc2ccccc2)C(=O)N[C@H](/C=C/S(=O)(=O)c2ccccc2)CCc2ccccc2)CC1 [K-777] | – | – | – | – | Toxic | 0.04 µM | –
CCOC1Oc2ccccc2C[C@@H]1NC(=O)[C@H](Cc1ccccc1)NC(=O)N1CCN(C)CC1 (stereo partly specified) | – | – | 12 µM | > 5 µM | Non-Toxic | – | Stability (Cytochrome P450 2C9): Stable; Stability (Cytochrome P450 2D6): Stable; Stability (Cytochrome P450 3A4): Stable
CC(C)[C@H](NC(=O)OCc1ccccc1)C(=O)N[C@@H](CC1CCCCC1)C(=O)N[C@H](C=O)Cc1ccc[nH]c1=O | – | – | – | – | – | – | Ki (Procathepsin L): 0.053 µM; EC50 (SARS-CoV-2): 5 µM; Ki [12]: 0.009 µM
O=C(Cn1ccnc1[N+](=O)[O-])NCc1ccccc1 [BENZNIDAZOLE] | – | – | – | – | – | 4 µM | –
